Calls of active or inactive are those of the source. The calls are words filed in the database; no cut-off is given here.
Assays:
Heme = test: Binding affinity to heme assessed as inhibition of 1-oleoyl-rac-glycerol-induced beta-hematin polymerization by UV spectrophotometry
Plasmodium falciparum [1] = test: Antiplasmodial activity against chloroquine-resistant Plasmodium falciparum K1 by Malaria SYBR Green I-nucleic acid staining based fluorescence assay; assay type: functional, organism-based
How it was run: (§1)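 SYBR Green I fluorescence assay (MSF). DMSO stock at 5 mg/mL, two-fold serial dilutions in RPMI-1640-FBS, tested in duplicate wells. Parasitized erythrocytes (0.8% parasitaemia, 1.0% cell suspension) incubated 72 h at 37 °C under 5% CO2. Lysis buffer with SYBR Green I added, 1 h at 37 °C. Fluorescence read at 485/530 nm.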

Plasmodium falciparum [2] = test: Antiplasmodial activity against chloroquine-sensitive Plasmodium falciparum 3D7 by Malaria SYBR Green I-nucleic acid staining based fluorescence assay; assay type: functional, organism-based; how it was run: as §1
[3] = Binding affinity to hematin in 40% aqueous DMSO and 20 mM HEPES buffer at pH 7.5 at 25 degC
Plasmodium falciparum [4] = test: Resistance index, ratio of IC50 for chloroquine-resistant Plasmodium falciparum K1 to IC50 for chloroquine-sensitive Plasmodium falciparum 3D7; assay type: functional
How it was run: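 Resistance index computed as IC50 (K1) / IC50 (3D7). Both IC50s come from the 72 h SYBR Green I fluorescence assay on P. falciparum-infected erythrocytes, run with two-fold serial dilutions in duplicate wells.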

[5] = Selectivity index, ratio of CC50 for african green monkey Vero cells to IC50 for chloroquine-sensitive Plasmodium falciparum; assay type: functional
Plasmodium yoelii [6] = test: Antimalarial activity against chloroquine-resistant Plasmodium yoelii N-67infected in Swiss Albino mouse assessed as suppression of parasitemia at 100 mg/kg, po once daily for 7 days measured on day 4 post infection; assay type: functional
How it was run: (§2)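 P. yoelii N-67 (innately CQ-resistant) infection in Swiss albino mice (22 ± 2 g), 1 × 10^6 parasitized RBC on day 0. Groups of five dosed orally once daily from day 0, 100 mg/kg/day as aqueous suspension with a few drops of Tween 80. Parasitaemia read from thin blood smears every four days. % suppression uses the group mean vs untreated controls. Survival and cure (no parasitaemia) tracked to day 28.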

Plasmodium yoelii [7] = test: Antimalarial activity against chloroquine-resistant Plasmodium yoelii N-67infected in Swiss Albino mouse assessed as mouse survival on day 28 at 100 mg/kg, po once daily for 7 days measured on day 4 post infection; assay type: functional, organism-based; set-up: dose 100 mg/kg; how it was run: as §2
Plasmodium yoelii [8] = test: Antimalarial activity against chloroquine-resistant Plasmodium yoelii N-67infected in Swiss Albino mouse assessed as mouse cured on day 28 at 100 mg/kg, po once daily for 7 days measured on day 4 post infection; assay type: functional, organism-based; set-up: dose 100 mg/kg; how it was run: as §2
Plasmodium yoelii [9] = test: Antimalarial activity against chloroquine-resistant Plasmodium yoelii N-67infected in Swiss Albino mouse assessed as mouse cured on day 28 at 100 mg/kg, po once daily for 4 days measured on day 4 post infection; assay type: functional, organism-based; set-up: dose 100 mg/kg; how it was run: as §2
Plasmodium yoelii [10] = test: Antimalarial activity against chloroquine-resistant Plasmodium yoelii N-67infected in Swiss Albino mouse assessed as suppression of parasitemia at 100 mg/kg, po once daily for 4 days measured on day 4 post infection; assay type: functional; details: N-67, 96 h; how it was run: as §2
Plasmodium yoelii [11] = test: Antimalarial activity against chloroquine-resistant Plasmodium yoelii N-67infected in Swiss Albino mouse assessed as mouse survival on day 28 at 100 mg/kg, po once daily for 4 days measured on day 4 post infection; assay type: functional, organism-based; set-up: dose 100 mg/kg; how it was run: as §2
Plasmodium yoelii [12] = test: Antimalarial activity against chloroquine-resistant Plasmodium yoelii N-67infected in Swiss Albino mouse assessed as mouse cured on day 28 at 20 mg/kg, po once daily for 4 days measured on day 4 post infection; assay type: functional, organism-based; set-up: dose 20 mg/kg
How it was run: (§3)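 Reference arm in the N-67 P. yoelii Swiss albino mouse model. 1 × 10^6 parasitized RBC given on day 0, five mice per group, oral dosing once daily. Parasitaemia from thin blood smears every four days; % suppression from the group mean vs untreated controls. Survival and cure (no parasitaemia) followed to day 28.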

Plasmodium yoelii [13] = test: Antimalarial activity against chloroquine-resistant Plasmodium yoelii N-67infected in Swiss Albino mouse assessed as mouse survival on day 28 at 20 mg/kg, po once daily for 4 days measured on day 4 post infection; assay type: functional, organism-based; set-up: dose 20 mg/kg; how it was run: as §3
Plasmodium yoelii [14] = test: Antimalarial activity against chloroquine-resistant Plasmodium yoelii N-67infected in Swiss Albino mouse assessed as suppression of parasitemia at 20 mg/kg, po once daily for 4 days measured on day 4 post infection; assay type: functional; details: N-67, 96 h; how it was run: as §3

| SMILES | IC50 (Heme) [nM] | IC50 (Plasmodium falciparum [1]) [nM] | IC50 (Plasmodium falciparum [2]) [nM] | log K [3] | Ratio IC50 (Plasmodium falciparum [4]) | Selectivity Index [5] | inhibition in vivo at 100 mg/kg (Plasmodium yoelii [6]) [%] | Activity (Plasmodium yoelii [7]) | Activity (Plasmodium yoelii [8]) | Activity (Plasmodium yoelii [9]) | inhibition in vivo at 100 mg/kg (Plasmodium yoelii [10]) [%] | Activity (Plasmodium yoelii [11]) | Activity (Plasmodium yoelii [12]) | Activity (Plasmodium yoelii [13]) | inhibition in vivo at 20 mg/kg (Plasmodium yoelii [14]) [%] |
| --- | --- | --- | --- | --- | --- | --- | --- | --- | --- | --- | --- | --- | --- | --- | --- |
| C[C@H](CCCNC(C)(C)C)Nc1ccnc2cc(Cl)ccc12 | 170000 | > 1560 | 4.66 | 5.71 | >335 | 24459 | – | – | – | – | – | – | – | – | – |
| C[C@@H](CCCNC(C)(C)C)Nc1ccnc2cc(Cl)ccc12 | 150000 | > 1560 | 33 | 5.04 | >47.43 | 7100 | – | – | – | – | – | – | – | – | – |
| C[C@@H](CCCN1CCN(C)CC1)Nc1ccnc2cc(Cl)ccc12 | 140000 | 21.8 | 14.2 | 4.73 | 1.53 | 14744 | 100 | Active | – | – | – | – | – | – | – |
| C[C@H](CCCN1CCOCC1)Nc1ccnc2cc(Cl)ccc12 | 150000 | 106 | 28.1 | 5.69 | 3.76 | 4186 | – | – | – | – | – | – | – | – | – |
| C[C@H](CCCN1CCCC1)Nc1ccnc2cc(Cl)ccc12 | 140000 | 125 | 10.2 | 6.02 | 12.23 | 14140 | 100 | inactive | inactive | – | – | – | – | – | – |
| CCN(C)CCC[C@H](C)Nc1ccnc2cc(Cl)ccc12 | 150000 | 258 | 12.4 | 5.61 | 20.85 | 26389 | – | – | – | – | – | – | – | – | – |
| CCCCCCCCN(CCCCCCCC)CCC[C@H](C)Nc1ccnc2cc(Cl)ccc12 | 200000 | 7.95 | 94.8 | 5.58 | 0.084 | 103.94 | 14.5 | inactive | inactive | – | – | – | – | – | – |
| C[C@H](CCCN(C)C)Nc1ccnc2cc(Cl)ccc12 | 190000 | 202 | 6 | 5.77 | 33.74 | 28483 | – | – | – | – | – | – | – | – | – |
| CCN(CC)CCC[C@@H](C)Nc1ccnc2cc(Cl)ccc12 [(R)-CHLOROQUINE] | – | – | – | – | – | – | 100 | – | inactive | – | – | – | – | – | – |
| C[C@H](CCCN1CCN(C)CC1)Nc1ccnc2cc(Cl)ccc12 | 180000 | 105 | 6.92 | 5.53 | 15.2 | 18245 | 100 | Active | – | – | – | – | – | – | – |
| C[C@H](CCCN1CCCCC1)Nc1ccnc2cc(Cl)ccc12 | 130000 | 536 | 52.9 | 7.19 | 10.13 | 4257 | – | – | – | – | – | – | – | – | – |
| CCCCCCCCN(CCCCCCCC)CCC[C@@H](C)Nc1ccnc2cc(Cl)ccc12 | 190000 | 126 | 78.6 | 5.02 | 1.6 | 44.28 | 9.5 | inactive | inactive | – | – | – | – | – | – |
| CCN(CC)CCC[C@H](C)Nc1ccnc2cc(Cl)ccc12 | – | – | – | – | – | – | 100 | – | inactive | – | – | – | – | – | – |
| C[C@@H](CCCN1CCCCC1)Nc1ccnc2cc(Cl)ccc12 | 150000 | 121 | 14.9 | 5.4 | 8.09 | 20154 | – | – | – | – | – | – | – | – | – |
| C[C@@H](CCCN(C)C)Nc1ccnc2cc(Cl)ccc12 | 150000 | 358 | 17.1 | 4.95 | 20.88 | 12483 | – | – | – | – | – | – | – | – | – |
| CCN(C)CCC[C@@H](C)Nc1ccnc2cc(Cl)ccc12 | 140000 | 287 | 7.78 | 3.63 | 36.92 | 15838 | – | – | – | – | – | – | – | – | – |
| C[C@@H](CCCN1CCOCC1)Nc1ccnc2cc(Cl)ccc12 | 190000 | 56.8 | 14 | 6 | 4.05 | 19256 | – | – | – | inactive | 99.6 | Active | – | – | – |
| C[C@@H](CCCN1CCCC1)Nc1ccnc2cc(Cl)ccc12 | 180000 | 60.4 | 15.8 | 5.19 | 3.83 | 1469 | 100 | – | inactive | – | – | – | – | – | – |
| CCN(CC)CCCC(C)Nc1ccnc2cc(Cl)ccc12 (racemic) [CHLOROQUINE] | – | – | – | – | – | – | – | – | – | – | – | – | inactive | Active | 99 |
